Screens (PubChem BioAssay)
Sampled rows, rich in hits. Any-hit rate of the full collection: about 2.1%.
Xi reactivation: X-chromosome reactivation activator. XiGFP mouse fibroblasts, % GFP-positive cells imaging, 3 d; cells co-treated with 5-aza-dC sensitizer; scaled so ellipticine positive control = 100%. hit rate 0.055% among 360,000. AID 743238. activation, % at 7.58 µM;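 active = mean normalized replicate activation at least 10% and every replicate at or above 10%; inconclusive = only one of the two criteria met; inactive = mean below 10% and not all replicates reach 10%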;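 also: 0% = median of on-plate neutral control wells and 100% = ellipticine 6 µM median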
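Schedule: 3 d treatment, 15 min room-temperature fixation; system: 68-5-11 XiGFP fibroblast line; buffer or medium: DMEM plus 5-aza-dC sensitizer; control set: ellipticine 6 µM positive control; compound: one concentration, pinned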
Cneo AK release: causes C. neoformans cell lysis | hit rate 0.2% among 360,000 | AID 651654 | lysis activity, % at 15 µM | adenylate kinase release luminescence, 4 h; normalised: neutral wells 0, clomiphene wells 100;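 active = mean lysis activity across replicates of at least 80%, whatever share of replicates individually reach that level; inactive = mean lysis activity below 80%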
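Material: C. neoformans cells | Amount: Yeast cell density of 5 × 10^6 cells/mL | Medium: Fresh YPD growth medium | Dosing: Single dose | Times: Static 4 h at 37 °C with compound, 1 h detection | Detection: AK luminescence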
DENV2 CPE rescue: inhibitors of DENV2 cytopathic effect | hit rate 1.7% among 350,000 | AID 651640 | DENV2-infected cells, cytopathic effect rescue, plate reader | CPE inhibition, % at 9.99 µM; in the data active = CPE inhibition above about 20%, passing the limit was not always enough; inconclusive = no clear call, values can overlap the other calls; tested in BHK-21 cells;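 also: 0% = median of neutral control wells and 100% = median of positive control wells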
Statin myotox sup: suppressors of simvastatin-induced myotoxicity in C2C12 myotubes; rescue of ATP level, % at 7.49 µM; AID 602340; hit rate 0.78% among 330,000; ATP luminescence, 48 h; scaled: DMSO 0, geranylgeraniol control 100;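 active = mean ATP rescue above about 67%, or every replicate alone reaching that limit, limit read from the data, passing the limit was not always enough; inconclusive = no clear call, values can overlap the other calls; inactive = mean under the limit and some replicate under it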;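 also: myotubes were challenged with 10 µM simvastatin during compound exposure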
Numbers without * were called inactive; ! = not active in a repeat.

Results for Cn1c(=O)c2[nH]c(CCCCCCCCc3nc4ccccc4[nH]3)nc2n(C)c1=O ?
Xi reactivation: 0; DENV2 CPE rescue: -1; Statin myotox sup: -38

What do the screens show for `O=C(Nc1ccc(F)cc1)N[C@@H]1CC[C@@H](CCn2cc(-c3ccc(F)cc3)nn2)O[C@H]1CO`?
Xi reactivation: 0; Cneo AK release: -3; DENV2 CPE rescue: 22*; Statin myotox sup: 1

How did CN1c2ccc(-c3ccc(F)cc3)cc2[C@@H]2[C@@H](CCN2C(=O)CC2CC2)[C@@H]1CO do in these assays?
Xi reactivation: 0; Cneo AK release: -5; DENV2 CPE rescue: 10; Statin myotox sup: 38

Results for CCc1c(-c2ccccc2F)ncn1Cc1cccc(-c2ccccc2)c1 ?
DENV2 CPE rescue: 59*

Results for CC1CCCN(C(=O)c2ccc(S(=O)(=O)Nc3ccccc3Cl)cc2)C1 (stereo not given) ?
Xi reactivation: 0; Cneo AK release: 2; DENV2 CPE rescue: 83*; Statin myotox sup: 4

Results for CCCNC(=O)C[C@@H]1CC[C@H]2[C@@H](COc3ccc(NC(=O)C4CCOCC4)cc3C(=O)N2C)O1 ?
Xi reactivation: 0; Cneo AK release: 58; DENV2 CPE rescue: -7; Statin myotox sup: 2

What do the screens show for `O=c1oc2ccccc2c(Nc2ccc(O)cc2)c1[N+](=O)[O-]`?
Cneo AK release: -1; Statin myotox sup: 133*

What do the screens show for `N#Cc1cccc(-c2ccc(C3[C@H]4CNC[C@@H]3N4C(=O)Nc3ccc(F)cc3)cc2)c1` (stereo not given in full)?
Xi reactivation: 0; DENV2 CPE rescue: 23*!

What do the screens show for `C[C@@H]1CN([C@H](C)CO)C(=O)c2cc(NS(=O)(=O)c3ccccc3)ccc2O[C@@H](C)CCCCO[C@@H]1CN(C)C(=O)C1CCCCC1`?
Xi reactivation: 0; Cneo AK release: -1; DENV2 CPE rescue: -13; Statin myotox sup: 8

How did C[C@@H]1CN([C@H](C)CO)C(=O)c2cc(NC(=O)C3CCCCC3)ccc2O[C@@H](C)CCCCO[C@H]1CN(C)C(=O)c1ccccc1 do in these assays?
Xi reactivation: 0; Cneo AK release: 0; DENV2 CPE rescue: -2; Statin myotox sup: 5

How did C[C@H]1CCCCO[C@@H](CN(C)Cc2ccccc2)[C@@H](C)CN([C@@H](C)CO)C(=O)c2cc(NC(=O)NC3CCCCC3)ccc2O1 do in these assays?
Xi reactivation: -1; Cneo AK release: 50; DENV2 CPE rescue: 17

Results for C[C@@H]1CN([C@@H](C)CO)C(=O)c2c(c3ccccc3n2C)-c2ccccc2CO[C@H]1CN(C)Cc1cccc(O)c1 ?
Xi reactivation: 0; DENV2 CPE rescue: 25*

What do the screens show for `COc1ccc2c(c1)[C@H]1[C@H](CO2)[C@H](c2ccccc2)[C@]2(C)C(=O)Nc3ccc(Cl)cc3C(=O)N12`?
Xi reactivation: 0; Cneo AK release: 0; DENV2 CPE rescue: 33*; Statin myotox sup: -17

How did COc1ccc(S(=O)(=O)Nc2ccc3c(c2)C(=O)N([C@H](C)CO)C[C@@H](C)[C@@H](CN(C)Cc2ccc(C(=O)O)cc2)OCCCC[C@@H](C)O3)cc1 do in these assays?
Xi reactivation: 0; Cneo AK release: 3; DENV2 CPE rescue: -8

How did O=C(N1CCOCC1)N1CCN(S(=O)(=O)N2CCOCC2)CC1 do in these assays?
Cneo AK release: -2; Statin myotox sup: 114*

How did Cc1ccc2[nH]c(C)c(/C=C/c3cc[n+](C)cc3)c2c1 do in these assays?
Xi reactivation: 45*; Cneo AK release: 1; DENV2 CPE rescue: 2; Statin myotox sup: -75

Results for Cc1nc(N2CCCC2)c2nnn(Cc3ccccc3Cl)c2n1 ?
Cneo AK release: -2; Statin myotox sup: 76*

How did C[C@H](CO)N1C[C@H](C)[C@@H](CN(C)Cc2ccccc2C(F)(F)F)OCc2cnnn2CCCC1=O do in these assays?
Xi reactivation: 0; Statin myotox sup: -2

Results for Cc1noc(C)c1NC(=O)Nc1ccc2c(c1)C(=O)N([C@H](C)CO)C[C@H](C)[C@@H](CN(C)C(=O)c1ccccc1)OCCCC[C@H](C)O2 ?
Xi reactivation: 0; Cneo AK release: 1; DENV2 CPE rescue: 1

How did Cc1ccsc1/C=N/N1CCOCC1 do in these assays?
Xi reactivation: 0; DENV2 CPE rescue: 8

What do the screens show for `CNC[C@H]1OCCCC[C@@H](C)Oc2ccc(NS(=O)(=O)c3ccc(C)cc3)cc2C(=O)N([C@H](C)CO)C[C@@H]1C`?
Xi reactivation: 0; Cneo AK release: -4; DENV2 CPE rescue: 30*; Statin myotox sup: 34
